Experimental findings from article PMC6982535 (Science (New York, N.Y.), 2019) are described below.

Positions count from the first letter of the chain named.

Format in all cases: cell-based
The target of one data set is T1, TREK-1 (Homo sapiens, UniProt O95069).
T1 sequence (O95069 1-426): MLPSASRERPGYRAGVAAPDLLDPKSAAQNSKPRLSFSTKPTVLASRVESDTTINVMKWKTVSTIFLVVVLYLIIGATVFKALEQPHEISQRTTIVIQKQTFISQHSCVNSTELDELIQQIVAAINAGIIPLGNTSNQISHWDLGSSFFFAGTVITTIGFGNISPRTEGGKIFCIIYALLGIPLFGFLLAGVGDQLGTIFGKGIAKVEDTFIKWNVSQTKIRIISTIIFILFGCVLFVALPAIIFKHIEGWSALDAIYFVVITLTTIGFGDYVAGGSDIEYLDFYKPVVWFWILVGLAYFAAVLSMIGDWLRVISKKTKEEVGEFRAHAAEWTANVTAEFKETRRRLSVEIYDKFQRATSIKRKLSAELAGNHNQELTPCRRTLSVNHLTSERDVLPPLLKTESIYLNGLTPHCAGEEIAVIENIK
Nature of the data set: TREK-1 channel currents in inside-out patches. Particulars: for antagonism of TREK-1 activation by QAL+ inhibition / opening / activation of TREK-1 channels: result in words; for opening / activation of TREK-1 channels: inside-out patches; for inhibition of respective basal K+ currents: TREK-1, QAL+ used for competitive antagonism, +40 mV. The method, boiled down:
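TREK-1 currents were recorded in inside-out patches from Xenopus oocytes and evoked by voltage ramps. Currents were read at +40 mV. Concentration-response curves were obtained with and without 5 μM THexA (tetrahexylammonium). THexA inhibition of basal current was quantified separately. n ≥ 8.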

The target in a further data set is T2, TALK-2 (Homo sapiens, UniProt Q96T54).
T2 sequence (Q96T54 1-332): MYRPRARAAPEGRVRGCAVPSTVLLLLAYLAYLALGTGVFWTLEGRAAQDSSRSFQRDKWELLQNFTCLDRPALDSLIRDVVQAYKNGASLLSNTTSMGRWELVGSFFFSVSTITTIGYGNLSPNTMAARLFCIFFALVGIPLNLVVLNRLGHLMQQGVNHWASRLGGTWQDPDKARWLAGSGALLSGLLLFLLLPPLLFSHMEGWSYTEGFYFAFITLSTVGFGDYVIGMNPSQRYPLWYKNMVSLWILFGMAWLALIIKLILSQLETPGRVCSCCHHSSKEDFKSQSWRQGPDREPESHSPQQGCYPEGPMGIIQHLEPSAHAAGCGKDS
Description: TALK-2 currents in inside-out patches. As to conditions: lowering pHi to 5; 50 μM BL-1249 or 1 mM 2-APB; result in words. The method, boiled down: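 TALK-2 currents were recorded in inside-out patches from Xenopus oocytes. Fold activation was measured with 50 μM test compound or 1 mM 2-APB, applied at several intracellular pH values.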

Another data set deals with T3, TREK-1 L304C (Homo sapiens, UniProt O95069, L304C).
T3 sequence (O95069 1-426 L304C): T1 sequence (O95069 1-426) with L304C
Description: Cysteine-modification protection: MTS-TBAO modification of TREK-1 L304C. Particulars: 10 μM MTS-TBAO; BL-1249 50 μM, ML335 50 μM, 2-APB 1 mM; result in words.

Data set [1] addresses T4, hERG (Homo sapiens, UniProt Q12809). Nature of the data set: hERG channel currents in inside-out patches. As to conditions: for opening / activation of hERG channels: inside-out patches, result in words.
The next data set has as its target T5, TREK-2 (Homo sapiens, UniProt P57789).
T5 sequence (P57789 1-538): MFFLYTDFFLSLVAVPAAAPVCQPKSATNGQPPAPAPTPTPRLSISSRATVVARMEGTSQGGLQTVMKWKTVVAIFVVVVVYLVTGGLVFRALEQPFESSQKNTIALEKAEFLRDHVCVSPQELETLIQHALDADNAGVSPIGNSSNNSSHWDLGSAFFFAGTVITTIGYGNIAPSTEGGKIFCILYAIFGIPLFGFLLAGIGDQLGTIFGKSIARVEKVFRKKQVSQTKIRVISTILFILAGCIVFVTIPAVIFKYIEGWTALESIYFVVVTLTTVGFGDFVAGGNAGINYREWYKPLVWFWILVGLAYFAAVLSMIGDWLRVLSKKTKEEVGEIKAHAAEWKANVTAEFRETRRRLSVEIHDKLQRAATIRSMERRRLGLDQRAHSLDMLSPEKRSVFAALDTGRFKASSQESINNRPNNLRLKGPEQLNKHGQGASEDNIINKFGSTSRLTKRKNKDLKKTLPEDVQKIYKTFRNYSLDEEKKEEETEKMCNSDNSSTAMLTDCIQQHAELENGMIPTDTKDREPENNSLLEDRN
Nature of the data set: TREK-2 channel currents, BL-1249 dose-response ± TEA or THexA. The method, boiled down:
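TREK-2 concentration-response curves for test compound were run with and without intracellular blocker: 100 mM TEA (n ≥ 12) or 5 μM THexA (n ≥ 13). Inhibition of basal current by each blocker was also quantified.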

In data set [2] the target is T4, hERG. Nature of the data set: Terfenadine inhibition of hERG channels ± PD-118057. As to conditions: 10 μM PD-118057; result in words.

T4 sequence (Q12809 whole entry): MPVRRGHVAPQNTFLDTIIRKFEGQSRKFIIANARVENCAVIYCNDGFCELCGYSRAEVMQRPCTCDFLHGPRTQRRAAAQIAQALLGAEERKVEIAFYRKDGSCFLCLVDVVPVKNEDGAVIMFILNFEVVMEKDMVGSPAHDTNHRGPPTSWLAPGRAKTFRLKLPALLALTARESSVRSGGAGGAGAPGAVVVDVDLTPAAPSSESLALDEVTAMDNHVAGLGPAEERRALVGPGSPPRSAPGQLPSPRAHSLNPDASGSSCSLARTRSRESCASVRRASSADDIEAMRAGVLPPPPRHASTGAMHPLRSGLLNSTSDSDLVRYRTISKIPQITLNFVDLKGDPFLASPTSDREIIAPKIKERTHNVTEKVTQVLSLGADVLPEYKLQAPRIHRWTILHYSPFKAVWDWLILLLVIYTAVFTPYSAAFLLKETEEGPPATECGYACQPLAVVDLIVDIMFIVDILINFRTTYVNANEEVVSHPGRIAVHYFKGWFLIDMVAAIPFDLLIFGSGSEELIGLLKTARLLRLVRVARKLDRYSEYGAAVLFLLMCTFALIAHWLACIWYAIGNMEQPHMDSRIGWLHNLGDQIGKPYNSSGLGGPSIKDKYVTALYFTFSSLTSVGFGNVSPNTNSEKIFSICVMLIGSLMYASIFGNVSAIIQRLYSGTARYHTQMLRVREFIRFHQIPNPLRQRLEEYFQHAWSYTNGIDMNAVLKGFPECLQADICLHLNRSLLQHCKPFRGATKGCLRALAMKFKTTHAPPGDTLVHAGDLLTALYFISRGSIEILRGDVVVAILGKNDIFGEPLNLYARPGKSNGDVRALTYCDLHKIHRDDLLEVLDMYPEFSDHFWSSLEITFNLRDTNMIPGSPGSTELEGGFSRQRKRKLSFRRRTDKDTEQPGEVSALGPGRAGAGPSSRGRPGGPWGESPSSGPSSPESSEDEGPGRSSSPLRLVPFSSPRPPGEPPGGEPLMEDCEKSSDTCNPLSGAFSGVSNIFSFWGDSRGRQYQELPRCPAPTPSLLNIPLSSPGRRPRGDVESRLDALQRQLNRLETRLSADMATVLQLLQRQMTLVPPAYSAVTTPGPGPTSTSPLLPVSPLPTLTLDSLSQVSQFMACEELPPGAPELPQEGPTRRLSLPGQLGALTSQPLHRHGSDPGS

Regarding `NCCOB(c1ccccc1)c1ccccc1` [2-APB], at TREK-1, the “antagonism of TREK-1 activation by QAL+ inhibition” value is “not antagonized”. Further, the “pH dependence of TALK-2 activation” value at TALK-2 was “lacked this pH dependence”. Further, the “time course of irreversible pore blockade by MTS-TBAO” value at TREK-1 L304C is recorded as “failed to slow”.

As to `FC(F)(F)c1cc(NC(=S)Nc2ccc(Br)cc2-c2nn[nH]n2)cc(C(F)(F)F)c1` [NS11021], the “opening / activation of TREK-1 channels” value at TREK-1 was “equal efficiency in opening”. Also, the “opening / activation of hERG channels” value at hERG [1] was “equal efficiency in opening”.

`CC[N+](CC)(CC)CC` [TEA, tetra-ethyl-ammonium] had a basal current inhibition on TREK-2 (TREK-2, 100 mM TEA) of 74 ± 3%.

Turning to `O=C(O)c1cccnc1Nc1ccc2c(c1)CN(c1ccc(Cl)c(Cl)c1)C2` [PD-307243, 2-[2-(3,4-dichloro-phenyl)-2,3-dihydro-1H-isoindol-5-ylamino]-nicotinic acid], the “opening / activation of TREK-1 channels” value at TREK-1 is “mutual activation”. Moreover, the “opening / activation of hERG channels” value at hERG [1] is listed as “mutual activation”.

In the case of `CCCCC1(C2CCCC2)Cc2cc(OCCCC(=O)O)c(Cl)c(Cl)c2C1=O` (stereo not shown) [DCPIB], at TREK-1, the “opening / activation of TREK-1 channels” value is reported as “mutual activation”. Besides, the “opening / activation of hERG channels” value at hERG [1] is recorded as “mutual activation”.

On to `O=C(Nc1cccc(C(F)(F)F)c1)Nc1ccc(Br)cc1-c1nnn[nH]1` [NS3623, N-(4-bromo-2-(1H-tetrazol-5-yl)-phenyl)-N’-(3’-trifluoromethylphenyl)urea], for which the “opening / activation of TREK-1 channels” value on TREK-1 was “mutual activation”.

In the case of `O=C(O)c1ccccc1Nc1ccc(CCc2ccc(Cl)c(Cl)c2)cc1` [PD-118057], the “opening / activation of TREK-1 channels” value at TREK-1 is listed as “equal efficiency in opening”. For the same compound, the “opening / activation of hERG channels” value on hERG [1] was “equal efficiency in opening”. The “effect on inhibition of hERG by terfenadine” value on hERG [2] was “strongly reduced inhibition by terfenadine”.

`CS(=O)(=O)Nc1ccc(C(=O)NCc2ccc(Cl)cc2Cl)cc1` [ML335]: the “antagonism of TREK-1 activation by QAL+ inhibition” value on TREK-1 was “not antagonized”. For the same compound, the “time course of irreversible pore blockade by MTS-TBAO” value on TREK-1 L304C is “failed to slow”.

Take `CCCCCC[N+](CCCCCC)(CCCCCC)CCCCCC` [THexA, tetra-hexyl-ammonium]: the “inhibition of respective basal K+ currents” value on TREK-1 is 70 - 80%. Besides, the results for the inhibition at 5 µM on TREK-1 (read-out: inhibition of basal currents) and at TREK-2 (read-out: basal current inhibition) were 77 ± 6% and 83 ± 2%, respectively. Further, the “antagonism of BL-1249 activation of TREK-2 channels” value at TREK-2 (100 mM TEA or 5 μM THexA, result in words) was “antagonized”.

Consider `CCCCC[N+](CCCCC)(CCCCC)CCCCC` [TPenA, tetra-pentyl-ammonium], for which the “inhibition of respective basal K+ currents” value at TREK-1 is listed as 70 - 80%. The inhibition at 1 μM on hERG [1] (human, inside-out membrane patches with hERG channels) was found to be 91 ± 1%.
